Experimental data from ChEMBL document CHEMBL1154897, “HPLC-based activity profiling: discovery of piperine as a positive GABA(A) receptor modulator targeting a benzodiazepine-independent binding site” (J Nat Prod, 2010).
Calls of active or inactive are those of the source. The calls are words filed in the database; no cut-off is given here.

Experiments:
Oocyte [1] = test: Activation of rat GABA alpha-1-beta-2-gamma-2 receptor expressed in xenopus oocytes assessed as potentiation of GABA-induced chloride current at 100 uM after 90 secs by two […] electrode voltage clamp assay; type: cell-based
Method in brief: (§1)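 Rat α1, β2, γ2S cRNAs (1:1:10) injected into collagenase-defolliculated Xenopus oocytes, stored at 18 °C in ND96, recorded on days 1–5. Two-microelectrode voltage clamp at −70 mV. Bath: 90 mM NaCl, 1 mM KCl, 1 mM MgCl2, 1 mM CaCl2, 5 mM HEPES, pH 7.4. Cells with maximal currents > 3 μA discarded. Solutions delivered by automated fast perfusion.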

Oocyte [2] = test: Activation of rat GABA alpha-1-beta-2-gamma-2 receptor expressed in xenopus oocytes assessed as potentiation of chloride current at 100 uM after 90 secs by two […] electrode voltage clamp assay; type: cell-based; method in brief: as §1
Oocyte [3] = test: Activation of rat GABA alpha-1-beta-2-gamma-2 receptor expressed in xenopus oocytes assessed as potentiation of GABA-induced chloride current at 300 uM after 90 secs by two […] electrode voltage clamp assay; type: cell-based; method in brief: as §1
[4] = (§2) Activation of rat GABA alpha-1-beta-2-gamma-2 receptor expressed in xenopus oocytes assessed as potentiation of GABA-induced chloride current after 90 secs by two […] electrode voltage clamp assay; type: cell-based; settings: Oocyte
Method in brief: (§3)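 Xenopus oocytes injected with rat α1, β2, γ2S cRNAs (1:1:10), kept at 18 °C in ND96, recorded days 1–5. Two-electrode voltage clamp at −70 mV in bath containing 90 mM NaCl, 1 mM KCl, 1 mM MgCl2, 1 mM CaCl2, 5 mM HEPES, pH 7.4. Compound (1–300 μM) preapplied 90 s, then coapplied with GABA EC5–10 by fast perfusion. Values n = 3.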

Oocyte [5] = test: as §2; type: cell-based; method in brief: as §3
Oocyte [6] = test: Activation of rat GABA alpha-1-beta-2-gamma-2 receptor expressed in xenopus oocytes assessed as potentiation of GABA-induced chloride current at 300 uM after 90 secs by two […] electrode voltage clamp assay relative to control in presence of flumazenil; type: cell-based; method in brief: as §1
[7] = Displacement of [3H]-flumazenil from GABAA receptor
Oocyte [8] = test: Activation of rat GABA alpha-1-beta-2-gamma-2 receptor expressed in xenopus oocytes assessed as potentiation of GABA-induced chloride current at 100 uM after 90 secs by two […] electrode voltage clamp assay in presence of 1 uM Diazepam; type: cell-based; method in brief: as §1

Row | SMILES | Activity (Oocyte [1]) | Activity (Oocyte [2]) | Activity (Oocyte [3]) | EC50 [4] | Activity (Oocyte [5]) | Activity (Oocyte [6]) | IC50 [7] | Activity (Oocyte [8])
1 | O=C(CCCC/C=C/c1ccc2c(c1)OCO2)N1CCCCC1 | 32% | inactive |  |  |  |  |  | 
2 | O=C(/C=C/CCc1ccc2c(c1)OCO2)N1CCCCC1 [PIPERANINE] | 138% | inactive | 187% | 56 µM | Dose-dependent effect |  |  | 
3 | O=C(/C=C/C=C/c1ccc2c(c1)OCO2)N1CCCCC1 [PIPERINE] | 226% | inactive | 302% | 52 µM | Dose-dependent effect | 334% | 1200 µM | 391%
4 | O=C(/C=C/C=C/c1ccc2c(c1)OCO2)N1CCCC1 | -29% | inactive |  |  |  |  |  | 
5 | CC(C)CNC(=O)/C=C/C=C/c1ccc2c(c1)OCO2 | -10% | inactive |  |  |  |  |  | 
